The values that follow come from ChEMBL document CHEMBL1128446, “Pyrazinoic acid esters with broad spectrum in vitro antimycobacterial activity” (1995).

Structures are written as SMILES. ≈ marks a conversion by molar mass, not a printed value.

What all share (assay type): functional
For test [1], the system named is Mycobacterium tuberculosis. As to the kind of experiment: Minimum Inhibitory Concentration against Mycobacterium tuberculosis ATCC 35801. Put shortly:
(§1)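 Broth macrodilution in tubes of modified Middlebrook 7H10 broth (agar and malachite green omitted) with 10% OADC and 0.05% Tween 80 at pH 5.8. Cultures were grown 3 days at 37 °C on a rotary shaker, then diluted with 7H10 broth to 1 Klett unit/mL. Stocks were made in water or DMSO and filter-sterilised; 2-fold serial dilutions were tested. Tubes shaken 7–10 days at 37 °C, with a drug-free control. MIC = lowest concentration (μg/mL) with no visible turbidity.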

Test [2] concerns Mycobacterium kansasii. As to the kind of experiment: Minimum Inhibitory Concentration against clinical isolates of Mycobacterium kansasii S. Put shortly: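 Grown 3 days at 37 °C on a rotary shaker in modified Middlebrook 7H10 broth (agar and malachite green omitted) with 10% OADC and 0.05% Tween 80. Diluted to 1 Klett unit/mL. Tubes held serial 2-fold dilutions in 7H10 broth at pH 5.8, from stocks in water or DMSO, and were shaken at 37 °C for 7–10 days with a drug-free control. MIC was the lowest concentration with no visible turbidity.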

The test system of test [3] is Mycobacterium avium. As to the kind of experiment: Minimum Inhibitory Concentration against clinical isolates of Mycobacterium avium complex ATCC 49601. Put shortly:
as §1

The subject of test [4] is Mycobacterium avium. As to the kind of experiment: Minimum Inhibitory Concentration in clinical isolates against Mycobacterium avium complex 101. Put shortly: as §1
Test [5] concerns Mycobacterium tuberculosis. As to the kind of experiment: Minimum Inhibitory Concentration against Mycobacterium tuberculosis ATCC 27294. Particulars: Mycobacterium tuberculosis, ATCC 27294; read-out: MIC. Put shortly: as §1

Turning to `CCCCCCOC(=O)c1cnc(F)cn1`, the MIC in test [1] is 4 µg/mL (≈ 17.7 µM); in test [2], 8 µg/mL (≈ 35.4 µM); in test [3] it was 64 µg/mL (≈ 283 µM); in test [4] it was 64 µg/mL (≈ 283 µM).

Regarding `CCCCCCCC(C)(CCCCC)OC(=O)c1cnc(Cl)cn1` (stereo not given), the MIC is 4 µg/mL (≈ 11.3 µM) in test [1], 2 µg/mL (≈ 5.64 µM) in test [5], above 64 µg/mL in test [3] and above 64 µg/mL in test [4].

Regarding `CCCOC(=O)c1cnc(C)cn1`, the minimal inhibitory concentration (MIC) is 4 µg/mL (≈ 22.2 µM) in test [1]; 8 µg/mL (≈ 44.4 µM) in test [2]; 2 µg/mL (≈ 11.1 µM) in test [5]; above 64 µg/mL in test [3]; above 64 µg/mL in test [4].

With `CCCCCCCCCCOC(=O)c1cnc(F)cn1`, the MIC in test [1] was found to be 4 µg/mL (≈ 14.2 µM); in test [2], 1 µg/mL (≈ 3.54 µM); in test [5], 2 µg/mL (≈ 7.08 µM); in test [3], 32 µg/mL (≈ 113 µM); in test [4], 32 µg/mL (≈ 113 µM).

On to `COC(=O)c1cnccn1`, for which the MIC in test [1] is 16 µg/mL (≈ 116 µM); in test [2] it was above 64 µg/mL; in test [5], below 8 µg/mL; in test [3], above 256 µg/mL.

For `CC(C)COC(=O)c1cnc(Cl)cn1`, the minimum inhibitory concentration (MIC) in test [1] is 0.25 µg/mL (≈ 1.16 µM); in test [2] it was below 1 µg/mL; in test [5], 2 µg/mL (≈ 9.32 µM); in test [3] it was 64 µg/mL (≈ 298 µM); in test [4], 64 µg/mL (≈ 298 µM).

For `CCCCCCCCC(C)OC(=O)c1cnc(Cl)cn1` (stereo not given), the MIC in test [1] is 0.5 µg/mL (≈ 1.67 µM); in test [2], below 0.12 µg/mL; in test [5], 0.06 µg/mL (≈ 0.201 µM); in test [3] it was 32 µg/mL (≈ 107 µM); in test [4], 32 µg/mL (≈ 107 µM).

As for `CCCCCC(C)(CCCCC)OC(=O)c1cnc(Cl)cn1`, the minimal inhibitory concentration (MIC) in test [1] is 8 µg/mL (≈ 24.5 µM); in test [2], 8 µg/mL (≈ 24.5 µM); in test [5] it was 8 µg/mL (≈ 24.5 µM); in test [3], 64 µg/mL (≈ 196 µM); in test [4], 64 µg/mL (≈ 196 µM).

With `COC(=O)c1cnc(C)cn1`, the MIC in test [1] was 8 µg/mL (≈ 52.6 µM); in test [2], 32 µg/mL (≈ 210 µM); in test [5], 16 µg/mL (≈ 105 µM); in test [3], above 256 µg/mL; in test [4], above 256 µg/mL.

Consider `CCCCCCC(C)(CCCC)OC(=O)c1cnc(Cl)cn1` (stereo not given), for which the MIC in test [1] is 8 µg/mL (≈ 24.5 µM); in test [2] it was 4 µg/mL (≈ 12.2 µM); in test [5] it was 4 µg/mL (≈ 12.2 µM); in test [4], above 256 µg/mL.

For `CCCCCCCCC(CC)OC(=O)c1cnc(Cl)cn1` (stereo not given), the MIC is 0.25 µg/mL (≈ 0.799 µM) in test [1]; below 0.03 µg/mL in test [2]; 0.5 µg/mL (≈ 1.6 µM) in test [5]; 32 µg/mL (≈ 102 µM) in test [3]; 64 µg/mL (≈ 205 µM) in test [4].

Take `O=C(OCc1ccccc1)c1cnccn1`: the MIC was 1 µg/mL (≈ 4.67 µM) in test [1]; 1 µg/mL (≈ 4.67 µM) in test [2]; below 1 µg/mL in test [5]; 64 µg/mL (≈ 299 µM) in test [3]; 64 µg/mL (≈ 299 µM) in test [4].

`CC(C)(OC(=O)c1cnc(Cl)cn1)c1ccccc1`: the MIC in test [1], in test [2] and in test [5] was 16 µg/mL (≈ 57.8 µM) throughout.

With `CCCCCCCC(OC(=O)c1cnc(Cl)cn1)C(C)(C)C` (stereo not given), the MIC in test [1] is 2 µg/mL (≈ 6.12 µM); in test [2], 0.25 µg/mL (≈ 0.765 µM); in test [5], 0.5 µg/mL (≈ 1.53 µM); in test [4], above 256 µg/mL.

As to `O=C(OCc1ccc(Br)cc1)c1cnc(Cl)cn1`, the MIC in test [1] was 1 µg/mL (≈ 3.05 µM); in test [2] it was 0.125 µg/mL (≈ 0.382 µM); in test [5] it was 1 µg/mL (≈ 3.05 µM); in test [3], 64 µg/mL (≈ 195 µM); in test [4], 32 µg/mL (≈ 97.7 µM).

Regarding `CCCCC(OC(=O)c1cnc(Cl)cn1)c1ccccc1` (stereo not given), the MIC turned out to be 2 µg/mL (≈ 6.56 µM) in test [1]; 1 µg/mL (≈ 3.28 µM) in test [2]; 4 µg/mL (≈ 13.1 µM) in test [5]; 64 µg/mL (≈ 210 µM) in test [3]; 128 µg/mL (≈ 420 µM) in test [4].

Consider `CCCCCCCCCCCCCCCOC(=O)c1cnccn1`, for which the MIC in test [1] turned out to be 0.12 µg/mL (≈ 0.359 µM); in test [2], 1 µg/mL (≈ 2.99 µM); in test [5] it was 0.06 µg/mL (≈ 0.179 µM); in test [3], 8 µg/mL (≈ 23.9 µM); in test [4], 32 µg/mL (≈ 95.7 µM).

Take `CC(C)(C)C(OC(=O)c1cnc(Cl)cn1)c1ccccc1` (stereo not given): the MIC in test [1] was 4 µg/mL (≈ 13.1 µM); in test [2], 2 µg/mL (≈ 6.56 µM); in test [5], 4 µg/mL (≈ 13.1 µM); in test [3], 256 µg/mL (≈ 840 µM); in test [4], 128 µg/mL (≈ 420 µM).

Turning to `Cc1cc(C(C)(C)C)c(OC(=O)c2cnccn2)c(C(C)(C)C)c1`, the minimal inhibitory concentration (MIC) in test [2] was above 16 µg/mL; in test [5], 128 µg/mL (≈ 392 µM); in test [3], above 1020 µg/mL; in test [4] it was above 1020 µg/mL.

As for `CCCCCCCCCCC(OC(=O)c1cnc(Cl)cn1)C(C)(C)C` (stereo not given), the minimal inhibitory concentration (MIC) in test [1] is 8 µg/mL (≈ 21.7 µM); in test [2] it was 4 µg/mL (≈ 10.8 µM); in test [5], 16 µg/mL (≈ 43.4 µM); in test [3], 256 µg/mL (≈ 694 µM); in test [4], above 256 µg/mL.

Take `CC(C)COC(=O)c1cnccn1`: the minimal inhibitory concentration (MIC) was 16 µg/mL (≈ 88.8 µM) in test [1], above 64 µg/mL in test [2], below 8 µg/mL in test [5] and 256 µg/mL (≈ 1420 µM) in test [4].

In the case of `CCOC(=O)c1cnc(Cl)cn1`, the MIC in test [1] is 2 µg/mL (≈ 10.7 µM); in test [2] it was 2 µg/mL (≈ 10.7 µM); in test [5] it was 1 µg/mL (≈ 5.36 µM); in test [3], 128 µg/mL (≈ 686 µM); in test [4] it was 128 µg/mL (≈ 686 µM).

In the case of `CCCCCCC(C)OC(=O)c1cnc(Cl)cn1` (stereo not given), the MIC is 0.25 µg/mL (≈ 0.923 µM) in test [1]; below 0.015 µg/mL in test [2]; 0.06 µg/mL (≈ 0.222 µM) in test [5]; 16 µg/mL (≈ 59.1 µM) in test [3]; 8 µg/mL (≈ 29.5 µM) in test [4].

As to `CCCCCC(CC)OC(=O)c1cnc(C)cn1` (stereo not given), the minimum inhibitory concentration (MIC) in test [1] turned out to be 0.5 µg/mL (≈ 2 µM); in test [2], 4 µg/mL (≈ 16 µM); in test [5] it was 1 µg/mL (≈ 3.99 µM); in test [3], 64 µg/mL (≈ 256 µM); in test [4] it was 64 µg/mL (≈ 256 µM).

Regarding `O=C(OCc1ccccc1)c1cnc(Cl)cn1`, the MIC in test [1] amounted to 0.5 µg/mL (≈ 2.01 µM); in test [2], 1 µg/mL (≈ 4.02 µM); in test [5], 1 µg/mL (≈ 4.02 µM); in test [3] it was 4 µg/mL (≈ 16.1 µM); in test [4], 8 µg/mL (≈ 32.2 µM).

As for `CC(C)(C)OC(=O)c1cnc(Cl)cn1`, the MIC was 0.5 µg/mL (≈ 2.33 µM) in test [1]; below 1 µg/mL in test [2]; 0.25 µg/mL (≈ 1.16 µM) in test [5]; 128 µg/mL (≈ 596 µM) in test [3]; 128 µg/mL (≈ 596 µM) in test [4].

Consider `O=C(Oc1cccc2ccccc12)c1cnccn1`, for which the minimal inhibitory concentration (MIC) was above 16 µg/mL in test [2], 8 µg/mL (≈ 32 µM) in test [5], 64 µg/mL (≈ 256 µM) in test [3] and 128 µg/mL (≈ 511 µM) in test [4].

Take `O=C(OCCc1ccccc1)c1cnc(Cl)cn1`: the MIC in test [1] turned out to be 1 µg/mL (≈ 3.81 µM); in test [2] it was 0.25 µg/mL (≈ 0.952 µM); in test [5] it was 1 µg/mL (≈ 3.81 µM); in test [3], 8 µg/mL (≈ 30.5 µM); in test [4], 32 µg/mL (≈ 122 µM).

On to `CC(OC(=O)c1cnc(Cl)cn1)c1ccc(Br)cc1` (stereo not given), for which the MIC amounted to 8 µg/mL (≈ 23.4 µM) in test [1]; 0.25 µg/mL (≈ 0.732 µM) in test [2]; 2 µg/mL (≈ 5.85 µM) in test [5]; 16 µg/mL (≈ 46.8 µM) in test [3]; 32 µg/mL (≈ 93.7 µM) in test [4].

With `CCCOC(=O)c1cnc(Cl)cn1`, the MIC in test [1] is below 0.03 µg/mL; in test [2], 0.25 µg/mL (≈ 1.25 µM); in test [5], 0.06 µg/mL (≈ 0.299 µM); in test [3] it was 16 µg/mL (≈ 79.8 µM); in test [4] it was 16 µg/mL (≈ 79.8 µM).

With `CCCCCCCOC(=O)c1cnc(Cl)cn1`, the MIC is below 0.03 µg/mL in test [1]; below 0.03 µg/mL in test [2]; 0.06 µg/mL (≈ 0.234 µM) in test [5]; 16 µg/mL (≈ 62.3 µM) in test [3]; 8 µg/mL (≈ 31.2 µM) in test [4].

As for `CCC(C)(CC)OC(=O)c1cnc(Cl)cn1`, the MIC in test [1] is 8 µg/mL (≈ 33 µM); in test [2], 2 µg/mL (≈ 8.24 µM); in test [5], 8 µg/mL (≈ 33 µM); in test [3], 256 µg/mL (≈ 1050 µM); in test [4], above 256 µg/mL.

On to `CCCCCCOC(=O)c1cnc(Cl)cn1`, for which the MIC in test [1] is 0.125 µg/mL (≈ 0.515 µM); in test [2], 0.015 µg/mL (≈ 0.0618 µM); in test [5], 0.125 µg/mL (≈ 0.515 µM); in test [3] it was 16 µg/mL (≈ 65.9 µM); in test [4], 32 µg/mL (≈ 132 µM).
